Source: ChEMBL document CHEMBL5055621, “Synthesis and Characterization of the Novel Rodent-Active and CNS-Penetrant P2X7 Receptor Antagonist Lu AF27139” (J Med Chem, 2021)

What was measured:
P2X purinoceptor 7 [1] = target: T1, P2X purinoceptor 7 (Mus musculus, UniProt Q9Z1M0); test: Antagonist activity at mouse P2X7 receptor expressed in HEK293 cells assessed as inhibition of BzATP-induced calcium-flux measured after 60 mins by FLIPR analysis; type: cell-based
T1 sequence (Q9Z1M0 whole entry): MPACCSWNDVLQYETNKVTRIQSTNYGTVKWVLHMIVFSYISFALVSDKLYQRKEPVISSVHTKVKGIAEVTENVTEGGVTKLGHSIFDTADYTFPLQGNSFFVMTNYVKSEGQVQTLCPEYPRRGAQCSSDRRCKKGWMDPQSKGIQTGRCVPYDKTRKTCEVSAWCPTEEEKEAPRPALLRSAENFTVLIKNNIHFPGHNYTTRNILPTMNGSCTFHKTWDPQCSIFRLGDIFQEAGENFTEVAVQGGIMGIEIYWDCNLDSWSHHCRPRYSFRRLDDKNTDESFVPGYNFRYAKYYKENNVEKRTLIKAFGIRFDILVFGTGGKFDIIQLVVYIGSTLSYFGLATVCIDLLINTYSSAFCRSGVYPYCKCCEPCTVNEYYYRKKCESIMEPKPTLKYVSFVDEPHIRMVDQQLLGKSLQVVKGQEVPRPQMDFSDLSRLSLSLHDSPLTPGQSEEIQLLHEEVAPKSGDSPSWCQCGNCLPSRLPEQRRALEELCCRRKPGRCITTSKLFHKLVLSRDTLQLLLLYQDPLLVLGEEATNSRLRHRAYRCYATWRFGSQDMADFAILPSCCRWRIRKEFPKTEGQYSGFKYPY
How it was run: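 Stable rat or mouse P2X7 HEK293 cells in HBSS/20 mM HEPES/2.5 mM probenecid/0.05% BSA, pH 7.4, were loaded with Fluo-4 NW (37 °C 30 min, RT 30 min). After 30 min at RT, calcium fluorescence was read by FLIPR; n ≥ 3.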

P2X purinoceptor 7 [2] = target: T2, P2X purinoceptor 7 (Homo sapiens, UniProt Q99572); test: Displacement of [3H]-A-804598 from human P2X7 receptor expressed in HEK293 cell membrane by in vitro binding assay; type: cell membranes
T2 sequence (Q99572 whole entry): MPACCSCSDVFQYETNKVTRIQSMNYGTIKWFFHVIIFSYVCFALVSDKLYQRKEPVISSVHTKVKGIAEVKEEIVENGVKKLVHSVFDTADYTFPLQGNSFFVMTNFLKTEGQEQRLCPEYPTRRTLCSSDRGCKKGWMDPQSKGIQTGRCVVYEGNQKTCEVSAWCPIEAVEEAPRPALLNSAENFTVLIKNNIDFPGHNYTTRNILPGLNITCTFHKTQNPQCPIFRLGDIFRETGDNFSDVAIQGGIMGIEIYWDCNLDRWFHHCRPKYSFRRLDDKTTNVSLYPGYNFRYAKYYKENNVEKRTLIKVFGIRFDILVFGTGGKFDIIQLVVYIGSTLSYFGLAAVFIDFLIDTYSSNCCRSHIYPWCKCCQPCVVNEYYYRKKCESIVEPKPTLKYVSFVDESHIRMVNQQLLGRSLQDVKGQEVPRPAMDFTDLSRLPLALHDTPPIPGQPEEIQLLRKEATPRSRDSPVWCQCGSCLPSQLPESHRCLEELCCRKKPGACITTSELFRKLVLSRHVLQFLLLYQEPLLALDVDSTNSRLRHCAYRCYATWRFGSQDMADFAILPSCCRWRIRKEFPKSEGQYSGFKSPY

[3] = Inhibition of BzATP-induced current in rat primary microglia cells measured after repeated BzATP treatment at -60 mV at 30 nM by whole cell patch clamp assay relative to control; type: functional
How it was run: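 Rat primary microglia were whole-cell patch-clamped at −60 mV (external pH 7.4 with 1.8 mM CaCl2; CsCl/EGTA internal pH 7.2). Currents came from 10 s applications of 300 μM BzATP, applied repeatedly. Compound was applied by gravity via capillary for 60 s, and inhibition was taken relative to the control response.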

Cytochrome P450 1A2 = target: T3, Cytochrome P450 1A2 (Homo sapiens, UniProt P05177); test: Inhibition of CYP1A2 (unknown origin) upto 25 uM; type: ADME
T3 sequence (P05177 whole entry): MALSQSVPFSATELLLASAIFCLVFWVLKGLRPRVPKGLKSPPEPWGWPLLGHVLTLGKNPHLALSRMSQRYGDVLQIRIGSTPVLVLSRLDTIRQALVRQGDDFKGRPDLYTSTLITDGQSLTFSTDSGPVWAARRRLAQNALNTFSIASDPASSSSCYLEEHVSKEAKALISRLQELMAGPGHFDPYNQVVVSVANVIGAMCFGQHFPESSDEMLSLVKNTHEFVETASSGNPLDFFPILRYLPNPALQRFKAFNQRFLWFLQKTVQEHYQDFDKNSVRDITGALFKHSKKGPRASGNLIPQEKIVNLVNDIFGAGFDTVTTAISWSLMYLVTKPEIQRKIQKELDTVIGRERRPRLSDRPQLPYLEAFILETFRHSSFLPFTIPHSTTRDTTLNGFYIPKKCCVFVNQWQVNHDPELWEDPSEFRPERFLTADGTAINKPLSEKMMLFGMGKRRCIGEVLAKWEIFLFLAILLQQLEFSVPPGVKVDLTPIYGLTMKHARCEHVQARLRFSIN

Cytochrome P450 2C19 = Cytochrome P450 2C19 (Homo sapiens, UniProt P33261); test: Time dependent inhibition of CYP2C19 (unknown origin) upto 25 uM; type: ADME
[4] = Free plasma concentration in rat at 30 mg/kg, po after 1 hr by ex vivo equilibrium dialysis; type: ADME, organism-based
How it was run: (§1)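 Male Sprague–Dawley rats were dosed orally at 1–100 mg/kg, and total plasma concentration was measured at 1 and 2 h. This was multiplied by fraction unbound from ex vivo equilibrium dialysis; mean ± SEM, n = 3 animals.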

[5] = Free plasma concentration in rat at 100 mg/kg, po after 1 hr by ex vivo equilibrium dialysis; type: ADME, organism-based; how it was run: as §1
[6] = Free plasma concentration in rat at 1 mg/kg, po after 2 hrs by ex vivo equilibrium dialysis; type: ADME, organism-based; how it was run: as §1
[7] = Free plasma concentration in rat at 10 mg/kg, po after 2 hrs by ex vivo equilibrium dialysis; type: ADME, organism-based; how it was run: as §1
Rattus norvegicus [8] = test: Reduction in LPS/BzATP-induced IL-1beta release in icv dosed Sprague-Dawley rat frontal cortex assessed as minimal effective dose pretreated 1 hr before BzATP stimulus; type: functional; details: read-out: MED
How it was run: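 Rats and mice with frontal cortex microdialysis probes and a lateral ventricle cannula received icv LPS (rat 3 μg/5 μL; mouse 0.1 μg/3 μL), and 1 h later oral compound in 20% HP-β-cyclodextrin. BzATP icv (rat 50 μg; mouse 5 μg) followed 1 h later.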

Rattus norvegicus [9] = test: Toxicity in Sprague-Dawley rat assessed as histological changes up to 150 mg/kg, po by 7 days exploratory toxicology study; type: organism-based; details: in vivo, 168 h, time 7 day
How it was run: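 Exploratory 7-day repeat oral toxicity study in male and female rats at doses from 3 up to 150 mg/kg po. Endpoints were macroscopic pathology, histology and hematology.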

[10] = AUC (0 to 8 hr) in male rat at 3 mg/kg, po after 7 days; type: ADME, organism-based; design: dose 3 mg/kg, time 7 day, route po; details: in vivo
How it was run: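 Oral dosing in male Sprague-Dawley rats (150−200 g, 7-day acclimation, standard housing) in a 7-day exploratory toxicology study.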

in vitro = details: human, liver microsomes

Chain of Cytochrome P450 2C19 (P33261 whole entry): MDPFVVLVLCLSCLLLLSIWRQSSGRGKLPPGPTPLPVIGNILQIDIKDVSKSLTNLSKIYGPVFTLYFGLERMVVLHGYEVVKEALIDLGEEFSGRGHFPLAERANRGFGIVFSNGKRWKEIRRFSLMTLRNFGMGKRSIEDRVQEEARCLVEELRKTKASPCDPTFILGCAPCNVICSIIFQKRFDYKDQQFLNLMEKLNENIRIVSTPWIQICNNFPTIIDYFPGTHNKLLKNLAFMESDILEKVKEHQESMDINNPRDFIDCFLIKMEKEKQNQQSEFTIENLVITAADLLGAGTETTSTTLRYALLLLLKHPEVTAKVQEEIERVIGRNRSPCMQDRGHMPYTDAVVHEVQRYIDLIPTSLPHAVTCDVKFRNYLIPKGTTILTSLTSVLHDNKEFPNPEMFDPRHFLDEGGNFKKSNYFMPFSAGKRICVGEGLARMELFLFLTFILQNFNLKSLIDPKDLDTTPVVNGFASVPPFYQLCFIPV

SMILES: O=C(NC[C@H](c1ccc(Cl)cc1)N1CCOCC1)c1sc(-c2ncccn2)nc1C(F)(F)F
- IC50 (P2X purinoceptor 7 [1]): 22 nM
- Ki (P2X purinoceptor 7 [2]): 55 nM
- inhibition at 0.03 µM [3]: 67%
- inhibition (INH) (Cytochrome P450 1A2): Not Active
- TDI (Cytochrome P450 2C19): Not Active
- Cp(f) [4]: 414 nM
- Cp(f) [5]: 1460 nM
- Cp(f) [6]: 22.8 nM
- Cp(f) [7]: 164 nM
- minimal effective dose (Rattus norvegicus [8]): 3 mg/kg
- Activity (Rattus norvegicus [9]): Non-Toxic
- AUC at 168 h [10]: 7.16 µM·h
- CLint scaled at 1 h, 1 µM (in vitro): 43.3 mL/min/kg
